Reference: ChEMBL document CHEMBL5226332, “Amino-Substituted 3-Aryl- and 3-Heteroarylquinolines as Potential Antileishmanial Agents” (J Med Chem, 2021)

Columns and labels:
Format in all cases: ADME, organism-based
Conditions in all cases: in vivo
[1] = Cmax in BALB/c mouse at 10 mg/kg, ip measured after 24 hrs by LC/MS analysis; parameters: dose 10 mg/kg, time 24 hrs, route ip
Summary of the method: (§1)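 Mice given one 10 mg/kg dose by IV, oral or IP route; parent and monomethyl metabolite measured in plasma. Oral dose given in 10/10/40/39 EtOH/PG/PEG400/PBS (pH 7.4) plus 1% w/v HβCD. Vd is steady-state for IV and apparent for the other routes.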

[2] = AUC in BALB/c mouse at 10 mg/kg, ip measured after 24 hrs by LC/MS analysis; parameters: dose 10 mg/kg, time 24 hrs, route ip; summary of the method: as §1
[3] = AUC in BALB/c mouse at 10 mg/kg, po measured after 24 hrs by LC/MS analysis; parameters: time 24 hrs, dose 10 mg/kg, route po; summary of the method: as §1
[4] = Tmax in BALB/c mouse at 10 mg/kg, po measured after 24 hrs by LC/MS analysis; summary of the method: as §1
[5] = Cmax in BALB/c mouse at 10 mg/kg, po measured after 24 hrs by LC/MS analysis; parameters: dose 10 mg/kg, time 24 hrs, route po; summary of the method: as §1
[6] = Volume of distribution in BALB/c mouse at 10 mg/kg, iv measured after 24 hrs by LC/MS analysis; summary of the method: as §1
[7] = AUC in BALB/c mouse at 10 mg/kg, iv measured after 24 hrs by LC/MS analysis; parameters: dose 10 mg/kg, time 24 hrs, route iv; summary of the method: as §1
[8] = Cmax in BALB/c mouse at 10 mg/kg, iv measured after 24 hrs by LC/MS analysis; parameters: time 24 hrs, dose 10 mg/kg, route iv; summary of the method: as §1

| Cmax [1] | AUC [2] | AUC [3] | Tmax [4] | Cmax [5] | Vd [6] | AUC [7] | Cmax [8] | Structure (SMILES) |
| --- | --- | --- | --- | --- | --- | --- | --- | --- |
| 3170 nM | 3.81 µM·h | 0.921 µM·h | 6 min | 1000 nM | 9.88 L/kg | 5.95 µM·h | 2840 nM | CN(C)c1ccc2cc(-c3cn(C)c4ccccc34)c(N)nc2c1 |
| – | – | – | – | – | 25.9 L/kg | 3.91 µM·h | 741 nM | CN(C)c1ccc2cc(-c3cc(Cl)cc(Cl)c3)c(N)nc2c1 |
